Reference: ChEMBL document CHEMBL1151159, “Antineoplastic agents. 380. Isolation and X-ray crystal structure determination of isoaaptamine from the Republic of Singapore Hymeniacidon sp. and conversion to the phosphate prodrug hystatin 1” (2004)
In brackets after ≈: the same amount, converted by molar mass. Activity calls are given as the source filed them. No cut-off for these calls is given here.

Tests used:
P388 = assay: Antineoplastic activity against mouse P388 cells; type: functional; conditions: read-out: ED50 (the source's name)
Staphylococcus aureus = assay: Antimicrobial activity against Staphylococcus aureus by broth microdilution susceptibility assay; type: functional
How it was run: (§1)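 Bacteria tested by broth microdilution following the NCCLS standard for aerobically growing bacteria (M7-A4). MIC read as the lowest compound concentration that blocked all visible growth of the organism (optically clear wells).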

Escherichia coli = assay: Antimicrobial activity against Escherichia coli at 64 ug/ml by broth microdilution susceptibility assay; type: functional, organism-based; how it was run: as §1
[1] = tested on: Stenotrophomonas maltophilia; assay: Antimicrobial activity against Stenotrophomonas maltophilia at 64 ug/ml by broth microdilution susceptibility assay; type: functional, organism-based; how it was run: as §1
Enterococcus faecalis [2] = assay: Antimicrobial activity against Enterococcus faecalis by broth microdilution susceptibility assay; type: functional; how it was run: as §1
KM-20L2 = assay: Antineoplastic activity against human KM20L2 cells; type: functional; conditions: read-out: ED50 (the source's name)
OVCAR-3 = assay: Antineoplastic activity against human OVCAR-3 cells; type: functional; conditions: read-out: ED50 (the source's name)
A498 = assay: Antineoplastic activity against human A498 cells; type: functional; conditions: read-out: ED50 (the source's name)
SF-295 = assay: Antineoplastic activity against human SF295 cells; type: functional; conditions: read-out: ED50 (the source's name)
Enterobacter cloacae = assay: Antimicrobial activity against Enterobacter cloacae at 64 ug/ml by broth microdilution susceptibility assay; type: functional, organism-based; how it was run: as §1
Streptococcus pneumoniae = assay: Antimicrobial activity against Streptococcus pneumoniae by broth microdilution susceptibility assay; type: functional; how it was run: as §1
SK-MEL-5 = assay: Antineoplastic activity against human SK-MEL-5 cells; type: functional; conditions: read-out: ED50 (the source's name)
Cryptococcus neoformans [3] = assay: Antimicrobial activity against Cryptococcus neoformans by broth microdilution susceptibility assay; type: functional
How it was run: (§2)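 Yeast panel (Candida albicans, Cryptococcus neoformans) tested by broth microdilution following the NCCLS reference method for yeasts (M27-A). MIC taken as the lowest compound concentration giving no visible growth (optically clear).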

NCI-H460 = assay: Antineoplastic activity against human NCI-H460 cells; type: functional; conditions: read-out: ED50 (the source's name)
Micrococcus luteus [4] = assay: Antimicrobial activity against Micrococcus luteus by broth microdilution susceptibility assay; type: functional; how it was run: as §1
Neisseria gonorrhoeae = assay: Antimicrobial activity against Neisseria gonorrhoeae by broth microdilution susceptibility assay; type: functional; how it was run: as §1
Candida albicans = assay: Antimicrobial activity against Candida albicans at 64 ug/ml by broth microdilution susceptibility assay; type: functional, organism-based; how it was run: as §2
Micrococcus luteus [5] = assay: Antimicrobial activity against Micrococcus luteus at 64 ug/ml by broth microdilution susceptibility assay; type: functional, organism-based; how it was run: as §1
Enterococcus faecalis [6] = assay: Antimicrobial activity against Enterococcus faecalis at 64 ug/ml by broth microdilution susceptibility assay; type: functional, organism-based; how it was run: as §1
Cryptococcus neoformans [7] = assay: Antimicrobial activity against Cryptococcus neoformans at 64 ug/ml by broth microdilution susceptibility assay; type: functional, organism-based; how it was run: as §2

Structure (SMILES)	EC50 (P388) [µg/mL]	MIC (Staphylococcus aureus) [µg/mL]	Activity (Escherichia coli)	Activity [1]	MIC (Enterococcus faecalis [2]) [µg/mL]	EC50 (KM-20L2) [µg/mL]	EC50 (OVCAR-3) [µg/mL]	EC50 (A498) [µg/mL]	EC50 (SF-295) [µg/mL]	Activity (Enterobacter cloacae)	MIC (Streptococcus pneumoniae) [µg/mL]	EC50 (SK-MEL-5) [µg/mL]	MIC (Cryptococcus neoformans [3]) [µg/mL]	EC50 (NCI-H460) [µg/mL]	MIC (Micrococcus luteus [4]) [µg/mL]	MIC (Neisseria gonorrhoeae) [µg/mL]	Activity (Candida albicans)	Activity (Micrococcus luteus [5])	Activity (Enterococcus faecalis [6])	Activity (Cryptococcus neoformans [7])
COC1=Cc2ccnc3ccnc(c23)C1(OC)OC	59 (≈ 228 µM)	–	–	–	–	–	–	–	–	–	–	–	–	–	–	–	–	–	–	–
COc1cc2ccnc3c2c(c1O)N(C)C=C3 [ISOAAPTAMINE]	0.28 (≈ 1.23 µM)	16 (≈ 70.1 µM)	inactive	inactive	32 (≈ 140 µM)	2.3 (≈ 10.1 µM)	1.2 (≈ 5.26 µM)	2.2 (≈ 9.64 µM)	2.6 (≈ 11.4 µM)	inactive	8 (≈ 35 µM)	1.6 (≈ 7.01 µM)	64 (≈ 280 µM)	2.4 (≈ 10.5 µM)	32 (≈ 140 µM)	< 0.5	inactive	–	–	–
COc1cc2ccnc3c2c(c1OC)NC=C3 [AAPTAMINE]	3.6 (≈ 15.8 µM)	–	–	–	–	3.6 (≈ 15.8 µM)	4.9 (≈ 21.5 µM)	3.2 (≈ 14 µM)	4.1 (≈ 18 µM)	–	–	4.3 (≈ 18.8 µM)	–	3.2 (≈ 14 µM)	–	–	–	–	–	–
COC1=Cc2ccnc3ccnc(c23)C1=O [DEMETHYLOXY-AAPTAMINE]	0.31 (≈ 1.46 µM)	–	–	–	–	2.1 (≈ 9.9 µM)	0.39 (≈ 1.84 µM)	4.2 (≈ 19.8 µM)	2.8 (≈ 13.2 µM)	–	–	1 (≈ 4.71 µM)	–	2.3 (≈ 10.8 µM)	–	–	–	–	–	–
COc1cc2ccnc3c2c(c1OP(=O)([O-])[O-])N(C)C=C3.[Na+].[Na+] [HYSTATIN 1]	3	64	inactive	–	–	> 10	–	–	–	inactive	16	–	–	> 10	–	< 0.5	inactive	inactive	inactive	inactive
